Test results published in ChEMBL document CHEMBL1799942, “Design, synthesis and antifungal activities of novel 1,2,4-triazole derivatives” (2011).
≈ marks a conversion by molar mass, not a printed value.

How the values were obtained:
Type in all cases: functional
[1] = Antifungal activity against Fonsecaea compacta by micro-broth dilution method
Method in brief: (§1)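 Broth microdilution following the NCCLS yeast reference method (M27-A2), run on clinical isolates of filamentous fungi. Compounds were dissolved in DMSO, serially diluted in growth medium, inoculated and incubated at 35 °C. Growth was read at 7 days. MIC80 is the first well with about 80% less growth than the drug-free well.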

Aspergillus fumigatus = test: Antifungal activity against Aspergillus fumigatus after 7 days by micro-broth dilution method; settings: 168 h; method in brief: as §1
Candida parapsilosis = test: Antifungal activity against Candida parapsilosis ATCC 0306392 by micro-broth dilution method; settings: Lodderomyces parapsilosis
Method in brief: (§2)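 Micro-broth dilution per NCCLS M27-A2. The C. parapsilosis strain is the ATCC 0306392 quality-control standard tested in each assay; the C. tropicalis strain is a clinical isolate. Compounds were in DMSO, serially diluted in growth medium, inoculated and incubated at 35 °C. MIC80 is the first well with about 80% growth reduction relative to the drug-free well.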

Nannizzia gypsea = test: Antifungal activity against Microsporum gypseum after 7 days by micro-broth dilution method; settings: 168 h; method in brief: as §1
Candida tropicalis = test: Antifungal activity against Candida tropicalis by micro-broth dilution method; method in brief: as §2
Trichophyton rubrum = test: Antifungal activity against Trichophyton rubrum after 7 days by micro-broth dilution method; settings: 168 h; method in brief: as §1
Candida albicans = test: Antifungal activity against Candida albicans ATCC Y0109 after 24 hrs by micro-broth dilution method; settings: ATCC Y0109, 24 h
Method in brief: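 Micro-broth dilution per NCCLS M27-A2 on the quality-control standard strain ATCC Y0109, included in each assay. Compounds were dissolved in DMSO, serially diluted in growth medium, inoculated and incubated at 35 °C, with growth read at 24 h. MIC80 is the first well showing roughly 80% growth reduction versus the drug-free well.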

Cryptococcus neoformans = test: Antifungal activity against Cryptococcus neoformans ATCC BLS108 after 72 hrs by micro-broth dilution method; settings: ATCC BLS108, 72 h
Method in brief: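 NCCLS M27-A2 microdilution on the ATCC BLS108 quality-control strain, tested in every assay. Compounds were taken up in DMSO, serially diluted in growth medium, inoculated and incubated at 35 °C. Growth was scored at 72 h. MIC80 is the first well with about 80% lower growth than the drug-free control well.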

CCCC(=O)Nc1ccc(N2CCN(CC(O)(Cn3cncn3)c3ccc(F)cc3F)CC2)cc1 (racemic)
MIC80 [1]: 0.25 µg/mL (≈ 0.516 µM)
MIC80 (Aspergillus fumigatus): 4 µg/mL (≈ 8.26 µM)
MIC80 (Candida parapsilosis): 0.0156 µg/mL (≈ 0.0322 µM)
MIC80 (Nannizzia gypsea): 0.0625 µg/mL (≈ 0.129 µM)
MIC80 (Candida tropicalis): 0.0625 µg/mL (≈ 0.129 µM)
MIC80 (Trichophyton rubrum): 0.0625 µg/mL (≈ 0.129 µM)
MIC80 (Candida albicans): 0.00097 µg/mL (≈ 0.002 µM)
MIC80 (Cryptococcus neoformans): 0.25 µg/mL (≈ 0.516 µM)

CC(C)C(=O)Nc1ccc(N2CCN(CC(O)(Cn3cncn3)c3ccc(F)cc3F)CC2)cc1 (racemic)
MIC80 [1]: 0.25 µg/mL (≈ 0.516 µM)
MIC80 (Aspergillus fumigatus): 4 µg/mL (≈ 8.26 µM)
MIC80 (Candida parapsilosis): 0.0156 µg/mL (≈ 0.0322 µM)
MIC80 (Nannizzia gypsea): 0.0625 µg/mL (≈ 0.129 µM)
MIC80 (Candida tropicalis): 0.0156 µg/mL (≈ 0.0322 µM)
MIC80 (Trichophyton rubrum): 0.25 µg/mL (≈ 0.516 µM)
MIC80 (Candida albicans): 0.0039 µg/mL (≈ 0.00805 µM)
MIC80 (Cryptococcus neoformans): 1 µg/mL (≈ 2.06 µM)

CCCCC(=O)Nc1ccc(N2CCN(CC(O)(Cn3cncn3)c3ccc(F)cc3F)CC2)cc1 (racemic)
MIC80 [1]: 0.25 µg/mL (≈ 0.501 µM)
MIC80 (Aspergillus fumigatus): 1 µg/mL (≈ 2.01 µM)
MIC80 (Candida parapsilosis): 0.0625 µg/mL (≈ 0.125 µM)
MIC80 (Nannizzia gypsea): 0.25 µg/mL (≈ 0.501 µM)
MIC80 (Candida tropicalis): 0.0625 µg/mL (≈ 0.125 µM)
MIC80 (Trichophyton rubrum): 0.0625 µg/mL (≈ 0.125 µM)
MIC80 (Candida albicans): 0.0156 µg/mL (≈ 0.0313 µM)
MIC80 (Cryptococcus neoformans): 0.25 µg/mL (≈ 0.501 µM)

CCCCCC(=O)Nc1ccc(N2CCN(CC(O)(Cn3cncn3)c3ccc(F)cc3F)CC2)cc1 (racemic)
MIC80 [1]: 1 µg/mL (≈ 1.95 µM)
MIC80 (Aspergillus fumigatus): > 64 µg/mL
MIC80 (Candida parapsilosis): 0.25 µg/mL (≈ 0.488 µM)
MIC80 (Nannizzia gypsea): 0.0625 µg/mL (≈ 0.122 µM)
MIC80 (Candida tropicalis): 0.25 µg/mL (≈ 0.488 µM)
MIC80 (Trichophyton rubrum): 0.0625 µg/mL (≈ 0.122 µM)
MIC80 (Candida albicans): 0.0156 µg/mL (≈ 0.0304 µM)
MIC80 (Cryptococcus neoformans): 1 µg/mL (≈ 1.95 µM)

CC(C)(C)C(=O)Nc1ccc(N2CCN(CC(O)(Cn3cncn3)c3ccc(F)cc3F)CC2)cc1 (racemic)
MIC80 [1]: 1 µg/mL (≈ 2.01 µM)
MIC80 (Aspergillus fumigatus): 16 µg/mL (≈ 32.1 µM)
MIC80 (Candida parapsilosis): 0.0156 µg/mL (≈ 0.0313 µM)
MIC80 (Nannizzia gypsea): 0.0156 µg/mL (≈ 0.0313 µM)
MIC80 (Candida tropicalis): 0.0156 µg/mL (≈ 0.0313 µM)
MIC80 (Trichophyton rubrum): 0.0039 µg/mL (≈ 0.00782 µM)
MIC80 (Candida albicans): 0.0156 µg/mL (≈ 0.0313 µM)
MIC80 (Cryptococcus neoformans): 0.25 µg/mL (≈ 0.501 µM)

CCCCCCC(=O)Nc1ccc(N2CCN(CC(O)(Cn3cncn3)c3ccc(F)cc3F)CC2)cc1 (racemic)
MIC80 [1]: 0.0625 µg/mL (≈ 0.119 µM)
MIC80 (Aspergillus fumigatus): > 64 µg/mL
MIC80 (Candida parapsilosis): 0.0156 µg/mL (≈ 0.0296 µM)
MIC80 (Nannizzia gypsea): 0.0039 µg/mL (≈ 0.00741 µM)
MIC80 (Candida tropicalis): 0.0156 µg/mL (≈ 0.0296 µM)
MIC80 (Trichophyton rubrum): 0.0039 µg/mL (≈ 0.00741 µM)
MIC80 (Candida albicans): 0.00097 µg/mL (≈ 0.00184 µM)
MIC80 (Cryptococcus neoformans): 0.0625 µg/mL (≈ 0.119 µM)

CCCCCCCC(=O)Nc1ccc(N2CCN(CC(O)(Cn3cncn3)c3ccc(F)cc3F)CC2)cc1 (racemic)
MIC80 [1]: 1 µg/mL (≈ 1.85 µM)
MIC80 (Aspergillus fumigatus): 1 µg/mL (≈ 1.85 µM)
MIC80 (Candida parapsilosis): 0.0625 µg/mL (≈ 0.116 µM)
MIC80 (Nannizzia gypsea): 0.0156 µg/mL (≈ 0.0289 µM)
MIC80 (Candida tropicalis): 0.0625 µg/mL (≈ 0.116 µM)
MIC80 (Trichophyton rubrum): 0.0625 µg/mL (≈ 0.116 µM)
MIC80 (Candida albicans): 0.0156 µg/mL (≈ 0.0289 µM)
MIC80 (Cryptococcus neoformans): 0.0625 µg/mL (≈ 0.116 µM)

CCCCCCCCCC(=O)Nc1ccc(N2CCN(CC(O)(Cn3cncn3)c3ccc(F)cc3F)CC2)cc1 (racemic)
MIC80 [1]: 1 µg/mL (≈ 1.76 µM)
MIC80 (Aspergillus fumigatus): 1 µg/mL (≈ 1.76 µM)
MIC80 (Candida parapsilosis): 1 µg/mL (≈ 1.76 µM)
MIC80 (Nannizzia gypsea): 0.0156 µg/mL (≈ 0.0274 µM)
MIC80 (Candida tropicalis): 0.25 µg/mL (≈ 0.44 µM)
MIC80 (Trichophyton rubrum): 0.0625 µg/mL (≈ 0.11 µM)
MIC80 (Candida albicans): 0.0156 µg/mL (≈ 0.0274 µM)
MIC80 (Cryptococcus neoformans): 0.0625 µg/mL (≈ 0.11 µM)

CCCCCCCCCCCC(=O)Nc1ccc(N2CCN(CC(O)(Cn3cncn3)c3ccc(F)cc3F)CC2)cc1 (racemic)
MIC80 [1]: 0.25 µg/mL (≈ 0.419 µM)
MIC80 (Aspergillus fumigatus): 1 µg/mL (≈ 1.68 µM)
MIC80 (Candida parapsilosis): 0.25 µg/mL (≈ 0.419 µM)
MIC80 (Nannizzia gypsea): 0.0156 µg/mL (≈ 0.0261 µM)
MIC80 (Candida tropicalis): 1 µg/mL (≈ 1.68 µM)
MIC80 (Trichophyton rubrum): 0.0625 µg/mL (≈ 0.105 µM)
MIC80 (Candida albicans): 0.0625 µg/mL (≈ 0.105 µM)
MIC80 (Cryptococcus neoformans): 0.0625 µg/mL (≈ 0.105 µM)

CCCCCCCCCCCCCCCC(=O)Nc1ccc(N2CCN(CC(O)(Cn3cncn3)c3ccc(F)cc3F)CC2)cc1 (racemic)
MIC80 [1]: 4 µg/mL (≈ 6.13 µM)
MIC80 (Aspergillus fumigatus): > 64 µg/mL
MIC80 (Candida parapsilosis): 1 µg/mL (≈ 1.53 µM)
MIC80 (Nannizzia gypsea): 0.25 µg/mL (≈ 0.383 µM)
MIC80 (Candida tropicalis): 1 µg/mL (≈ 1.53 µM)
MIC80 (Trichophyton rubrum): 0.25 µg/mL (≈ 0.383 µM)
MIC80 (Candida albicans): 0.25 µg/mL (≈ 0.383 µM)
MIC80 (Cryptococcus neoformans): 16 µg/mL (≈ 24.5 µM)

CC(=O)Nc1ccc(N2CCN(CC(O)(Cn3cncn3)c3ccc(F)cc3F)CC2)c(F)c1 (racemic)
MIC80 [1]: 0.25 µg/mL (≈ 0.527 µM)
MIC80 (Aspergillus fumigatus): 4 µg/mL (≈ 8.43 µM)
MIC80 (Candida parapsilosis): 0.0625 µg/mL (≈ 0.132 µM)
MIC80 (Nannizzia gypsea): 1 µg/mL (≈ 2.11 µM)
MIC80 (Candida tropicalis): 0.0625 µg/mL (≈ 0.132 µM)
MIC80 (Trichophyton rubrum): 0.25 µg/mL (≈ 0.527 µM)
MIC80 (Candida albicans): 0.0625 µg/mL (≈ 0.132 µM)
MIC80 (Cryptococcus neoformans): 1 µg/mL (≈ 2.11 µM)

O=C(CCl)Nc1ccc(N2CCN(CC(O)(Cn3cncn3)c3ccc(F)cc3F)CC2)c(F)c1 (racemic)
MIC80 [1]: 0.0625 µg/mL (≈ 0.123 µM)
MIC80 (Aspergillus fumigatus): 1 µg/mL (≈ 1.96 µM)
MIC80 (Candida parapsilosis): 0.0156 µg/mL (≈ 0.0307 µM)
MIC80 (Nannizzia gypsea): 0.0156 µg/mL (≈ 0.0307 µM)
MIC80 (Candida tropicalis): 0.0156 µg/mL (≈ 0.0307 µM)
MIC80 (Trichophyton rubrum): 0.0625 µg/mL (≈ 0.123 µM)
MIC80 (Candida albicans): 0.0039 µg/mL (≈ 0.00766 µM)
MIC80 (Cryptococcus neoformans): 0.0625 µg/mL (≈ 0.123 µM)
